Shown is part of a subset that was picked to be rich in hits.
T cruzi intra – inhibitors of intracellular Trypanosoma cruzi, primary screen, cell-based, plate reader, single point, set 2. intracellular Trypanosoma cruzi in host cells. activity score (inhibition), % at 5.01 µM. 4.9% of 22,000 active; in the data active = activity score above about 55%;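 note: parasites and compound incubated about four days before reading; 0% = median of neutral control wells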
INS-1E rescue – protection of INS-1E cells from cytokine death, primary screen, ATP luminescence, single point; 0.1% of 20,000 active; AID 488910, 2010; INS-1E cytokine-induced death, 48 h; normalised: neutral wells 0, positive control 100; protection from cytokine-induced ATP loss, % at 10 µM;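 active = mean replicate protection from cytokine-induced ATP loss at least 50% and at least 75% of replicates each reaching 50%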
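Assay system – rat INS-1E insulinoma cell line · Quantity – 8000 cells per well · Buffer or medium – RPMI without phenol red, 5% FBS · Schedule – 48 h co-treatment, 10 min post-lysis read · Technique – luminescent ATP assay (CellTiter-Glo)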
A1 apoptosis 2 – A1 inhibitors via caspase activation, primary screen, cell-based, luminescence, HTS, two replicates. MEF A1-2A-BIM cells, caspase-Glo luminescence, 3 h; percent of clofoctol response, DMSO zero. caspase activation, % (concentration not given with the values). 24,000 tested, under 10 active. AID 2465, 2010; in the data active = caspase activation above about 5.9%
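Test system – A1-2A-BIM-expressing MEF cells · Input – 2500 cells/well · Medium – RPMI-1640 growth medium with 10% FBS · Compound dosing – 50 nL pinned compound · Timing – 3 h compound exposure at 37 °C · Technique – Caspase-Glo luminescence (DEVD substrate) · Evaluation – Caspase-3/7 activity from luminescence increase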
An asterisk follows results filed as active; ? = inconclusive; . = no result given.

SMILES	T cruzi intra	INS-1E rescue	A1 apoptosis 2
C[C@@H]1CN([C@H](C)CO)C(=O)Cc2cc(NC(=O)Nc3ccc4c(c3)OCO4)ccc2O[C@H]1CN(C)Cc1ccc(-c2ccccc2)cc1	72*	-35	.
COc1ccc(S(=O)(=O)Nc2ccc3c(c2)CC(=O)N([C@@H](C)CO)C[C@H](C)[C@H](CN(C)Cc2ccccc2)O3)cc1	43	2	0
C[C@@H]1CN([C@H](C)CO)C(=O)c2cccc(NC(=O)CCCCCC(=O)Nc3ccccc3N)c2O[C@H]1CN(C)Cc1ccc(Cl)c(Cl)c1	.	.	-2
O=C(N/N=C/c1cccnc1Cl)c1ccccc1O	0	-31	.
C[C@@H](O)[C@@H](O)[C@@H](O)C/C=N/NC(=O)c1ccccn1	-3	22	.
O=C(CCCCCCC(=O)Nc1ccccc1O)N/N=C/c1cccc(B(O)O)c1	-6	-8	0
C[C@H]1CN([C@@H](C)CO)C(=O)c2cccc(NC(=O)NC3CCCCC3)c2O[C@@H]1CN(C)Cc1ccc(Oc2ccccc2)cc1	49	-21	.
C[C@H](CO)N1C[C@H](C)[C@H](CN(C)Cc2ccc3c(c2)OCO3)Oc2c(NC(=O)c3ccncc3)cccc2C1=O	64*	-1	2
O=C(CCCCCC(=O)N/N=C/c1ccc(O)c2ccccc12)NO	5	57*	0
O=C(CCCCCCC(=O)Nc1ccccc1O)N/N=C/c1cc(O)ccc1[N+](=O)[O-]	-5	-12	0
C[C@H](CO)N1C[C@H](C)[C@H](CN(C)S(=O)(=O)c2ccc(Cl)cc2)Oc2c(NC(=O)Nc3ccccc3)cccc2C1=O	-73	-6	.
COc1ccc([Si](C)(C)[C@@H]2[C@@H](CCO)O[C@]3(C(=O)N(C)c4ccccc43)[C@H]2C)cc1	.	.	2
C[C@H]1CN([C@@H](C)CO)C(=O)c2cc(NC(=O)Nc3ccc(C(F)(F)F)cc3)ccc2O[C@H]1CN(C)Cc1ccc(-c2ccccc2)cc1	58*	-54	.
C[C@H](CO)N1C[C@H](C)[C@H](CN(C)S(=O)(=O)c2ccc(C#N)cc2)Oc2ncc(C#Cc3ccccc3)cc2C1=O	40	.	0
C[C@H]1CN([C@@H](C)CO)C(=O)Cc2cc(NC(=O)Nc3ccc(F)cc3)ccc2O[C@@H]1CN(C)Cc1ccc(Cl)c(Cl)c1	?	-46	.
O=C(N/N=C/c1c(O)cc(O)cc1O)c1ccccc1O	-4	-13	-7
C[C@@H]1CN([C@H](C)CO)C(=O)Cc2cc(NC(=O)Nc3cccc4ccccc34)ccc2O[C@@H]1CN(C)Cc1ccccc1	68*	-19	2
C[C@H]1CN([C@@H](C)CO)C(=O)c2cccc(NC(=O)Nc3ccc(F)cc3)c2O[C@@H]1CN(C)Cc1ccc(-c2ccccc2)cc1	-14	-34	-2
C[C@@H]1CCCCO[C@@H](CN(C)CC2CCCCC2)[C@@H](C)CN([C@H](C)CO)C(=O)c2cc(NS(=O)(=O)c3ccc(Cl)cc3)ccc2O1	62*	-22	-1
C[C@H](CO)N1C[C@H](C)[C@H](CN(C)Cc2ccc(-c3ccccc3)cc2)Oc2c(NC(=O)Nc3cccc4ccccc34)cccc2C1=O	.	.	0
O=C(O)c1cccc(/C=N/NC(=O)c2ccc(C(=O)NO)cc2)c1	-7	11	0
C[C@@H]1CN([C@@H](C)CO)C(=O)c2cc(NS(=O)(=O)c3cccs3)ccc2O[C@H]1CN(C)Cc1ccc(C(=O)Nc2ccccc2N)cc1	14	-5	2
COc1ccc(S(=O)(=O)Nc2ccc3c(c2)CC(=O)N([C@H](C)CO)C[C@@H](C)[C@@H](CN(C)Cc2ccc(C(F)(F)F)cc2)O3)cc1	65*	-46	0
C[C@H]1CN([C@@H](C)CO)C(=O)Cc2cc(NS(=O)(=O)c3ccc(Cl)cc3)ccc2O[C@@H]1CN(C)Cc1ccc(Cl)c(Cl)c1	35	4	.
COc1ccc(CN(C)C[C@H]2Oc3ccc(NC(=O)Nc4ccc(C(F)(F)F)cc4)cc3CC(=O)N([C@@H](C)CO)C[C@@H]2C)cc1	12	-7	0
C[C@@H]1CCCCO[C@@H](CN(C)Cc2ccc(C(=O)Nc3ccccc3N)cc2)[C@@H](C)CN([C@H](C)CO)C(=O)c2cc(NC(=O)Nc3ccc(C(F)(F)F)cc3)ccc2O1	81*	-45	1
C[C@@H]1CCCCO[C@H](CN(C)Cc2ccc(Cl)c(Cl)c2)[C@@H](C)CN([C@@H](C)CO)C(=O)c2cc(NS(=O)(=O)c3ccc(F)cc3)ccc2O1	.	.	-1
O=C(CCCCCCC(=O)Nc1ccccc1O)N/N=C/[C@H](O)[C@@H](O)[C@H](O)[C@H](O)CO	2	-5	0
COc1cc(/C=C/C=N/NC(=O)c2cccc(C(=O)NO)c2)ccc1O	-22	-2	0
O=C(NO)c1cccc(C(=O)N/N=C/c2ccc([N+](=O)[O-])c(O)c2)c1	5	3	-1
